Series [1] in a line: Stability in mouse plasma assessed as drug degradation. It is filed as ADME, cell-free.
Series [2] can be described thus: Stability in mouse liver microsomes assessed as drug degradation. It is filed as ADME, Microsome.
Series [3] in a line: Tmax in CD-1 mouse plasma at 2.5 mg/kg, iv measured for 24 hrs by LC-MS/MS analysis. The series is classed as ADME, organism-based. The conditions noted are these: in vivo. The method, boiled down: (§1)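 Fasted (~4 h) male CD1 mice, n = 24 per route, received 2.5 mg/kg iv or ip in 5% DMSO/95% normal saline. Blood was drawn into K2EDTA at pre-dose, 0.083, 0.5, 1, 2, 4, 8 and 24 h, and plasma was separated. Samples were precipitated with acetonitrile, with tolbutamide as internal standard, then quantified by UPLC-MS/MS (MRM). Parameters came from noncompartmental analysis.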

Series [4] is described as follows: Bioavailability in CD-1 mouse plasma at 2.5 mg/kg, ip measured for 24 hrs by LC-MS/MS analysis. The series is classed as ADME, organism-based. The conditions noted are these: in vivo. In short, it runs like this:
as §1

Series [5] in a line: Tmax in CD-1 mouse kidney at 2.5 mg/kg, ip measured for 24 hrs by LC-MS/MS analysis. It is filed as ADME, organism-based. The conditions noted are these: in vivo. The method, boiled down: (§2)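 Male CD1 mice (25–30 g), fasted ~4 h, given 2.5 mg/kg ip in 5% DMSO/95% normal saline. Brain, liver and kidney were taken at pre-dose, 0.5, 2, 4 and 24 h and homogenized in 5 volumes PBS. Homogenates got tolbutamide internal standard and acetonitrile protein precipitation. UPLC-MS/MS used MRM. Parameters came from noncompartmental analysis.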

Series [6] relates to WSU-HN30. Put plainly: Antiproliferative activity against human WSU-HN30 cells assessed as suppression of cell growth incubated for 24 to 72 hrs by CCK-8 assay. The series is classed as functional, cell-based. The settings on record: dose 10-300 µM, time 24-72 hrs. In short, it runs like this: (§3)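 Radiotherapy-resistant HNSCC lines were used: HN30 from pharynx SCC and HN31 from a lymph-node metastasis of the same patient. Cells in RPMI 1640 with 10% FBS were seeded at 3,000 per well and treated 24 h later with 10–300 μM (5 levels) for 24 or 72 h, with cisplatin as control. CCK-8 was read at OD450 after 2 h. Data are % survival, n = 3 independent experiments.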
On the technique in general: Tetrazolium assays rely on reduction of a dye to a coloured formazan, in cell work by metabolically active cells.

Series [7] can be described thus: Apparent half life in CD-1 mouse liver at 2.5 mg/kg, ip measured for 24 hrs by LC-MS/MS analysis. The settings on record: in vivo. It is filed as ADME, organism-based. In short, it runs like this: as §2
A short description of series [8]: Tmax in CD-1 mouse brain at 2.5 mg/kg, ip measured for 24 hrs by LC-MS/MS analysis. The settings on record: in vivo. The series is classed as ADME, organism-based. In short, it runs like this:
as §2

The nature of series [9]: Cytotoxicity against human MCF-10A cells assessed as inhibition of cell growth incubated for 24 hrs by Hoechst 33342/propidium iodide staining based fluorescence analysis. The series is classed as toxicity. The settings on record: human, MCF-10A cells.
Series [10] can be described thus: AUC (0 to infinity) in CD-1 mouse kidney at 2.5 mg/kg, ip measured for 24 hrs by LC-MS/MS analysis. The series is classed as ADME, organism-based. Further details: time 24 hrs, dose 2.5 mg/kg, route ip. The conditions noted are these: in vivo. In short, it runs like this:
as §2

Series [11] can be described thus: Cmax in CD-1 mouse kidney at 2.5 mg/kg, ip measured for 24 hrs by LC-MS/MS analysis. The settings on record: in vivo. It is filed as ADME, organism-based. Also on record: dose 2.5 mg/kg, time 24 hrs, route ip. In short, it runs like this: as §2
The nature of series [12]: Volume of distribution in CD-1 mouse plasma at 2.5 mg/kg, iv measured for 24 hrs by LC-MS/MS analysis. The series is classed as ADME, organism-based. The settings on record: in vivo. In short, it runs like this: as §1
Series [13] can be described thus: Cmax in CD-1 mouse plasma at 2.5 mg/kg, ip measured for 24 hrs by LC-MS/MS analysis. The series is classed as ADME, organism-based. Further details: dose 2.5 mg/kg, time 24 hrs, route ip. The settings on record: in vivo. In short, it runs like this:
as §1

Series [14] in a line: Cytotoxicity against human MCF-10A cells assessed as inhibition of cell growth incubated for 72 hrs by Hoechst 33342/propidium iodide staining based fluorescence analysis. The settings on record: human, MCF-10A cells. It is filed as toxicity.
A short description of series [15]: Apparent half life in CD-1 mouse kidney at 2.5 mg/kg, ip measured for 24 hrs by LC-MS/MS analysis. The series is classed as ADME, organism-based. The conditions noted are these: in vivo. The method, boiled down: as §2
Series [16] is described as follows: AUC (0 to infinity) in CD-1 mouse plasma at 2.5 mg/kg, ip measured for 24 hrs by LC-MS/MS analysis. It is filed as ADME, organism-based. Also on record: dose 2.5 mg/kg, time 24 hrs, route ip. In short, it runs like this: as §1
A short description of series [17]: Apparent half life in CD-1 mouse plasma at 2.5 mg/kg, ip measured for 24 hrs by LC-MS/MS analysis. The series is classed as ADME, organism-based. The conditions noted are these: in vivo. The method, boiled down:
as §1

A short description of series [18]: Antiproliferative activity against human WSU-HN31 cells assessed as inhibition of cell growth incubated for 72 hrs by CCK-8 assay. It is filed as functional, cell-based. The settings on record: WSU-HN31, 72 h. The method, boiled down:
as §3

Series [19] can be described thus: Clearance in CD-1 mouse plasma at 2.5 mg/kg, iv measured for 24 hrs by LC-MS/MS analysis relative to hepatic blood flow. It is filed as ADME, organism-based. The conditions noted are these: in vivo. In short, it runs like this: as §1
Series [20] can be described thus: Antiproliferative activity against human WSU-HN30 cells assessed as inhibition of cell growth incubated for 72 hrs by CCK-8 assay. The series is classed as functional, cell-based. The conditions noted are these: WSU-HN30, 72 h. In short, it runs like this: as §3
Series [21] can be described thus: AUC (0 to infinity) in CD-1 mouse liver at 2.5 mg/kg, ip measured for 24 hrs by LC-MS/MS analysis. It is filed as ADME, organism-based. Further details: time 24 hrs, dose 2.5 mg/kg, route ip. The settings on record: in vivo. In short, it runs like this:
as §2

A short description of series [22]: AUC (0 to infinity) in CD-1 mouse plasma at 2.5 mg/kg, iv measured for 24 hrs by LC-MS/MS analysis. It is filed as ADME, organism-based. Further details: dose 2.5 mg/kg, time 24 hrs, route iv. In short, it runs like this:
as §1

The nature of series [23]: Tmax in CD-1 mouse plasma at 2.5 mg/kg, ip measured for 24 hrs by LC-MS/MS analysis. The series is classed as ADME, organism-based. The settings on record: in vivo. The method, boiled down:
as §1

Series [24] can be described thus: Antiproliferative activity against human BNC3 cells assessed as inhibition of cell growth incubated for 72 hrs by CCK-8 assay. It is filed as functional, cell-based. The conditions noted are these: BNC3, 72 h. In short, it runs like this: (§4)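 Primary patient-derived glioblastoma lines were grown in RPMI 1640 with 10% FBS. Cells were seeded at 3,000 per well and dosed 24 h later at 10, 50, 100, 200 and 300 μM for 24 or 72 h, with BiCNU as control. CCK-8 was added and OD450 read after 2 h at 37 °C. Data are % cell survival, from 3 independent replicates.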

Series [25] is described as follows: AUC (0 to infinity) in CD-1 mouse brain at 2.5 mg/kg, ip measured for 24 hrs by LC-MS/MS analysis. The series is classed as ADME, organism-based. Also on record: dose 2.5 mg/kg, time 24 hrs, route ip. The settings on record: in vivo. The method, boiled down:
as §2

Series [26] deals with BNC6. Put plainly: Antiproliferative activity against human BNC6 cells assessed as suppression of cell growth incubated for 24 to 72 hrs by CCK-8 assay. It is filed as functional, cell-based. The settings on record: dose 10-300 µM, time 24-72 hrs. In short, it runs like this:
as §4

A short description of series [27]: Cmax in CD-1 mouse plasma at 2.5 mg/kg, iv measured for 24 hrs by LC-MS/MS analysis. The series is classed as ADME, organism-based. Also on record: time 24 hrs, dose 2.5 mg/kg, route iv. The settings on record: in vivo. The method, boiled down:
as §1

Series [28] can be described thus: Tmax in CD-1 mouse liver at 2.5 mg/kg, ip measured for 24 hrs by LC-MS/MS analysis. The conditions noted are these: in vivo. The series is classed as ADME, organism-based. The method, boiled down:
as §2

Series [29] in a line: Terminal half life in CD-1 mouse plasma at 2.5 mg/kg, iv measured for 24 hrs by LC-MS/MS analysis. The series is classed as ADME, organism-based. The conditions noted are these: in vivo. The method, boiled down:
as §1

Series [30] concerns BNC3. Description: Antiproliferative activity against human BNC3 cells assessed as suppression of cell growth incubated for 24 to 72 hrs by CCK-8 assay. The series is classed as functional, cell-based. The settings on record: dose 10-300 µM, time 24-72 hrs. In short, it runs like this:
as §4

The nature of series [31]: Antiproliferative activity against human BNC6 cells assessed as inhibition of cell growth incubated for 72 hrs by CCK-8 assay. The series is classed as functional, cell-based. The settings on record: BNC6, 72 h. The method, boiled down:
as §4

Series [32] deals with WSU-HN31. Put plainly: Antiproliferative activity against human WSU-HN31 cells assessed as suppression of cell growth incubated for 24 to 72 hrs by CCK-8 assay. The series is classed as functional, cell-based. The settings on record: dose 10-300 µM, time 24-72 hrs. In short, it runs like this:
as §3

The nature of series [33]: Cmax in CD-1 mouse liver at 2.5 mg/kg, ip measured for 24 hrs by LC-MS/MS analysis. The settings on record: in vivo. Further details: time 24 hrs, dose 2.5 mg/kg, route ip. The series is classed as ADME, organism-based. The method, boiled down:
as §2

Structures are written as SMILES. pIC50: −log10 of the molar value.

For orientation: Tmax means the time at which the peak concentration occurs. What is called IC50 is the concentration at which inhibition is half-maximal. In general, Cmax refers to the maximum level reached in the sampled fluid or tissue. Usually Vd stands for a proportionality between amount in the body and measured concentration, not a real space. Lower therefore signals confinement near the circulation. The term AUC(0-inf) denotes total exposure, with the tail of the curve extrapolated. For orientation: pIC50 means −log10 of the IC50, conventionally taken in molar units.

With `NCc1ccc(F)cc1`, the Stability result in series [1] and in series [2] was “Unstable” in each case.

Take `C=C(C[C@H](N)C(=O)O)C(=O)NCc1ccc(F)cc1`: the Tmax in [3] is 7.2 min; in series [5], 30 min; in series [8], 30 min; in [23], 13.2 min; in [28], 60 min. Besides, the F in series [4] came to 66%. Also, the Activity result in [6], in [26], in [30] and in series [32] was “Dose-Dependent Effect” throughout. Moreover, the “t1/2(app)” value in series [7] was 25.8 min; in series [15], 27.6 min; in series [17], 25.8 min. The IC50 at 24 h in [9] was over 1000 µM. Moreover, the AUC came to 21944 ng·h/g in series [10], 10596 ng·h/g in series [21] and 44 ng·h/g in series [25]. For the same compound, the Cmax in series [11] came out at 17681 ng/g; in series [13], 1543 ng/mL; in series [27], 3016 ng/mL; in series [33], 7291 ng/g. In series [12], this compound yielded a Vd of 4.6 L/kg. Further, the half-inhibitory concentration (IC50) at 72 h in series [14] is over 1000 µM. Also, the AUC(0-inf) in series [16] was 967 ng·h/mL; in series [22], 1460 ng·h/mL. The pIC50 was 3.71 in series [18], 3.99 in series [20], 3.77 in [24] and 3.72 in series [31]. Besides, the CL in [19] is recorded as 31%. Besides, in series [29], the “beta t1/2” value came to 48 min.

For the origin of these results see ChEMBL document CHEMBL5236662, “Synthesis and biological evaluation of tert-butyl ester and ethyl ester prodrugs of L-γ-methyleneglutamic acid amides for cancer” (Bioorg Med Chem, 2023).
